Experimental data reported in ChEMBL document CHEMBL1255259, “Phosphorothioate-modified oligodeoxynucleotides inhibit human cytomegalovirus replication by blocking virus entry” (Antimicrob Agents Chemother, 2008).
Activity calls are given as the source filed them. No cut-off for these calls is given here.

Legend:
Human betaherpesvirus 5 [1] = assay: Antimicrobial activity against 0.1 uM compound pretreated Human cytomegalovirus AD169 infected in HELF assessed as reduction in viral titer 37 degC; type: functional, organism-based
Outline: (§1)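 HCMV AD169 (10^4 PFU) incubated with ODN at 0.1 μM at 4 or 37°C for various times; samples then diluted to bring ODN below an antivirally active level; residual infectivity titrated by plaque assay on HELF. Means ± SD of three independent experiments.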

[2] = Cytotoxicity against HELF assessed as cell viability by MTT assay after 6 days at <=10 uM; type: cell-based; conditions: human, 144 h
Outline: (§2)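 HELF exposed to rising ODN concentrations (up to 10 μM) for 6 days; viable cells measured by MTT. CC50 taken as concentration that cuts viability to 50%.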

Human betaherpesvirus 5 [3] = assay: Antimicrobial activity against Human cytomegalovirus AD169 infected in compound pretreated HELF assessed as inhibition of viral replication measured after 6 days post-infection; type: functional, organism-based; conditions: Human betaherpesvirus 5, AD169, HELF
Outline: (§3)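 HELF pretreated with ODN 1 h before infection with HCMV AD169 (MOI 1); ODN kept in medium after 2 h adsorption at 37°C. At 6 days p.i., cells plus supernatants sonicated and titrated by plaque assay on HELF; plaques counted microscopically, expressed as PFU/ml (log10) or % of control. IC50/IC90 by linear regression; duplicate wells, three independent experiments, means ± SD.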

Human betaherpesvirus 5 [4] = assay: Antimicrobial activity against Human cytomegalovirus AD169 infected in 0.1 uM compound pretreated HELF assessed as inhibition of viral replication measured after 6 days post-infection; type: functional, organism-based; outline: as §3
Human alphaherpesvirus 1 [5] = assay: Antimicrobial activity against Human herpesvirus 1 infected in compound pretreated HELF assessed as inhibition of viral replication at 0.1 uM; type: functional, organism-based
Outline: (§4)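 HELF pretreated with ODN (0.1 or 1 μM) 1 h before infection with a clinical HSV-1 isolate at MOI 0.1; ODN kept in medium after 2 h adsorption. Harvest at 48 h p.i., sonication, plaque titration on Vero cells. Means ± SD of three independent experiments.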

Human betaherpesvirus 5 [6] = assay: Antimicrobial activity against 0.1 uM compound pretreated Human cytomegalovirus AD169 infected in HELF assessed as reduction in viral titer at 4 degC; type: functional, organism-based; outline: as §1
Human betaherpesvirus 5 [7] = assay: Antimicrobial activity against Human cytomegalovirus AD169 infected in HELF assessed as inhibition of viral replication at 1 uM measured after 6 days post-infection; type: functional, organism-based
Human alphaherpesvirus 1 [8] = assay: Antimicrobial activity against Human herpesvirus 1 infected in compound pretreated HELF assessed as inhibition of viral replication at 1 uM; type: functional, organism-based; outline: as §4
[9] = Cytotoxicity against HELF assessed as cell viability after 6 days by MTT assay; type: cell-based; conditions: human, HELF cells; outline: as §2
unidentified adenovirus = assay: Antimicrobial activity against unidentified adenovirus infected in compound pretreated HELF assessed as inhibition of viral replication; type: functional, organism-based
Outline: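 HELF pretreated 1 h with ODN (0.1 or 1 μM), infected with an adenovirus clinical isolate (MOI 1); ODN kept after 2 h adsorption. Harvest at 4 days p.i., sonication, plaque titration on HELF. Means ± SD, three experiments.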

Human betaherpesvirus 5 [10] = assay: Antimicrobial activity against Human cytomegalovirus AD169 infected in 1 uM compound pretreated HELF assessed as inhibition of viral replication measured after 6 days post-infection; type: functional, organism-based; outline: as §3
Human betaherpesvirus 5 [11] = assay: Antimicrobial activity against Human cytomegalovirus AD169 infected in HELF assessed as inhibition of viral replication at 0.1 uM measured after 6 days post-infection; type: functional, organism-based
[12] = test system: Vesicular stomatitis Indiana virus; assay: Antimicrobial activity against Vesicular stomatitis Indiana virus infected in compound pretreated HELF assessed as inhibition of viral replication; type: functional, organism-based
Outline: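 HELFs exposed to ODN (0.1 or 1 μM) for 1 h, then infected with VSV serotype Indiana at MOI 1 (2 h adsorption, 37°C). ODN kept in the medium until 48 h p.i. Cells and supernatants were pooled, sonicated and titrated by plaque assay on HELFs. Data are means ± standard deviations of three independent experiments, duplicate wells.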

Human betaherpesvirus 5 [13] = assay: Antimicrobial activity against Human cytomegalovirus AD169 infected in compound pretreated HELF measured as immediate early 1 mRNA level by RT-PCR; type: functional, organism-based
Human betaherpesvirus 5 [14] = assay: Antimicrobial activity against Human cytomegalovirus AD169 infected in compound pretreated HELF measured as immediate early 2 mRNA level by RT-PCR; type: functional, organism-based
Human betaherpesvirus 5 [15] = assay: Antimicrobial activity against Human cytomegalovirus TB40 expressing EGPF tagged UL32 infected in HELF assessed as inhibition of inhibition of viral adsorption at 0.1 uM after 2 hrs by fluorescence microscopy; type: functional, organism-based
Outline: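 Prechilled HELF on coverslips exposed to ODN (0.1 μM) or heparin (30 μg/ml) 1 h at 4°C, then infected with HCMV TB40 UL32-EGFP (MOI 20) 2 h at 4°C to permit attachment only. Washed in ice-cold PBS, fixed in 4% formaldehyde, propidium iodide counterstain; green virions imaged by confocal fluorescence microscopy. Done twice.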

SMILES | inhibition (Human betaherpesvirus 5 [1]) | Activity [2] | IC50 (Human betaherpesvirus 5 [3]) [nM] | IC90 (Human betaherpesvirus 5 [3]) [nM] | inhibition (Human betaherpesvirus 5 [4]) | inhibition (Human alphaherpesvirus 1 [5]) | inhibition (Human betaherpesvirus 5 [6]) | inhibition (Human betaherpesvirus 5 [7]) | inhibition (Human alphaherpesvirus 1 [8]) | CC50 at 144 h [9] [nM] | inhibition (unidentified adenovirus) | inhibition (Human betaherpesvirus 5 [10]) | inhibition (Human betaherpesvirus 5 [11]) | inhibition [12] | inhibition (Human betaherpesvirus 5 [13]) | inhibition (Human betaherpesvirus 5 [14]) | inhibition (Human betaherpesvirus 5 [15])
Cc1cn([C@H]2C[C@H](OP(O)(O)=S)[C@@H](COP(O)(=S)O[C@H]3C[C@H](n4cc(C)c(=O)[nH]c4=O)O[C@@H]3COP(O)(=S)O[C@H]3C[C@H](n4cc(C)c(=O)[nH]c4=O)O[C@@H]3COP(O)(=S)O[C@H]3C[C@H](n4cc(C)c(=O)[nH]c4=O)O[C@@H]3COP(O)(=S)O[C@H]3[C@@H](O)[C@H](n4cnc5c(=O)[nH]c(N)nc54)O[C@@H]3COP(O)(=S)O[C@H]3[C@@H](O)[C@H](n4ccc(N)nc4=O)O[C@@H]3COP(O)(=S)O[C@H]3C[C@H](n4cc(C)c(=O)[nH]c4=O)O[C@@H]3COP(O)(=S)O[C@H]3[C@@H](O)[C@H](n4cnc5c(=O)[nH]c(N)nc54)O[C@@H]3COP(O)(=S)O[C@H]3[C@@H](O)[C@H](n4cnc5c(=O)[nH]c(N)nc54)O[C@@H]3COP(O)(=S)O[C@H]3[C@@H](O)[C@H](n4ccc(N)nc4=O)O[C@@H]3COP(O)(=S)O[C@H]3C[C@H](n4cc(C)c(=O)[nH]c4=O)O[C@@H]3COP(O)(=S)O[C@H]3C[C@H](n4cc(C)c(=O)[nH]c4=O)O[C@@H]3COP(O)(=S)O[C@H]3C[C@H](n4cc(C)c(=O)[nH]c4=O)O[C@@H]3COP(O)(=S)O[C@H]3C[C@H](n4cc(C)c(=O)[nH]c4=O)O[C@@H]3COP(O)(=S)O[C@H]3C[C@H](n4cc(C)c(=O)[nH]c4=O)O[C@@H]3COP(O)(=S)O[C@H]3[C@@H](O)[C@H](n4cnc5c(=O)[nH]c(N)nc54)O[C@@H]3COP(O)(=S)O[C@H]3[C@@H](O)[C@H](n4ccc(N)nc4=O)O[C@@H]3COP(O)(=S)O[C@H]3C[C@H](n4cc(C)c(=O)[nH]c4=O)O[C@@H]3COP(O)(=S)O[C@H]3[C@@H](O)[C@H](n4cnc5c(=O)[nH]c(N)nc54)O[C@@H]3COP(O)(=S)O[C@H]3[C@@H](O)[C@H](n4ccc(N)nc4=O)O[C@@H]3COP(O)(=S)O[C@H]3C[C@H](n4cc(C)c(=O)[nH]c4=O)O[C@@H]3CO)O2)c(=O)[nH]c1=O (stereo partly specified) | inactive | Non-toxic | 25 | 65 | Active | inactive | inactive | inactive | inactive | > 10000 | inactive | Active | inactive | inactive | Active | Active | 
Cc1cn([C@H]2C[C@H](OP(O)(O)=S)[C@@H](COP(O)(=S)O[C@H]3C[C@H](n4cc(C)c(=O)[nH]c4=O)O[C@@H]3COP(O)(=S)O[C@H]3[C@@H](O)[C@H](n4cnc5c(=O)[nH]c(N)nc54)O[C@@H]3COP(O)(=S)O[C@H]3[C@@H](O)[C@H](n4ccc(N)nc4=O)O[C@@H]3COP(O)(=S)O[C@H]3C[C@H](n4cc(C)c(=O)[nH]c4=O)O[C@@H]3COP(O)(=S)O[C@H]3[C@@H](O)[C@H](n4cnc5c(=O)[nH]c(N)nc54)O[C@@H]3COP(O)(=S)O[C@H]3C[C@H](n4cc(C)c(=O)[nH]c4=O)O[C@@H]3COP(O)(=S)O[C@H]3C[C@H](n4cc(C)c(=O)[nH]c4=O)O[C@@H]3COP(O)(=S)O[C@H]3C[C@H](n4cc(C)c(=O)[nH]c4=O)O[C@@H]3COP(O)(=S)O[C@H]3C[C@H](n4cc(C)c(=O)[nH]c4=O)O[C@@H]3COP(O)(=S)O[C@H]3[C@@H](O)[C@H](n4cnc5c(=O)[nH]c(N)nc54)O[C@@H]3COP(O)(=S)O[C@H]3[C@@H](O)[C@H](n4ccc(N)nc4=O)O[C@@H]3COP(O)(=S)O[C@H]3C[C@H](n4cc(C)c(=O)[nH]c4=O)O[C@@H]3COP(O)(=S)O[C@H]3[C@@H](O)[C@H](n4cnc5c(=O)[nH]c(N)nc54)O[C@@H]3COP(O)(=S)O[C@H]3C[C@H](n4cc(C)c(=O)[nH]c4=O)O[C@@H]3COP(O)(=S)O[C@H]3C[C@H](n4cc(C)c(=O)[nH]c4=O)O[C@@H]3COP(O)(=S)O[C@H]3[C@@H](O)[C@H](n4cnc5c(=O)[nH]c(N)nc54)O[C@@H]3COP(O)(=S)O[C@H]3[C@@H](O)[C@H](n4ccc(N)nc4=O)O[C@@H]3COP(O)(=S)O[C@H]3C[C@H](n4cc(C)c(=O)[nH]c4=O)O[C@@H]3COP(O)(=S)O[C@H]3[C@@H](O)[C@H](n4cnc5c(=O)[nH]c(N)nc54)O[C@@H]3COP(O)(=S)O[C@H]3[C@@H](O)[C@H](n4ccc(N)nc4=O)O[C@@H]3COP(O)(=S)O[C@H]3C[C@H](n4cc(C)c(=O)[nH]c4=O)O[C@@H]3CO)O2)c(=O)[nH]c1=O (stereo partly specified) | inactive | Non-toxic | 200 | 4000 | Active | inactive | inactive | inactive | inactive | > 10000 | inactive | Active | inactive | inactive |  |  | inactive
